From ChEMBL document CHEMBL1122773 (1984)
In brackets after ≈: the same amount, converted by molar mass.

Columns and labels:
Mus musculus [1] = assay: Bioactivity in blood, in Bacteroides fragilis infected mice following subcutaneous dose of 200 mg/kg after 150 mins of bleeding; format: functional
Outline: (§1)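 On day 7 post-infection, groups of five mice were given a single 200 mg/kg subcutaneous dose and killed at set times. Blood was taken by cardiac puncture and abscesses were excised. Activity was measured by standard microbiological assay.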

Staphylococcus aureus [2] = assay: In vitro antibacterial activity against the aerobic Staphylococcus aureus (Strain UC no.76); format: functional
Outline: (§2)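 Broth microdilution in brain/heart infusion broth with twofold drug dilutions. Inoculum was a standardized suspension giving 10⁵ viable cells/mL final. Plates were incubated 20 h at 37 °C. MIC (mcg/mL) = lowest concentration with no visible growth.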

Escherichia coli = assay: In vitro antibacterial activity against the aerobic Escherichia coli (Strain UC no.45); format: functional; outline: as §2
[3] = In vitro antibacterial activity against the aerobic […] III(Strain UC no.3213); format: functional; outline: as §2
Clostridium tetani = assay: In vitro antibacterial activity against the anaerobic Clostridium tetani(Strain UC no.6521); format: functional
Outline: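 Agar dilution under anaerobic conditions. Serial twofold drug dilutions in Schaedler broth were mixed with molten Wilkins-Chalgren agar. Plates were prereduced 3 h (85% N2, 10% H2, 5% CO2). Strains were grown 48 h on Schaedler agar, suspended to 0.5 McFarland, and 0.001 mL spotted by replicator. Incubation was anaerobic, 37 °C, 48 h.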

[4] = In vitro antibacterial activity against the aerobic […] (Strain UC no.153); format: functional; outline: as §2
Staphylococcus aureus [5] = assay: In vitro antibacterial activity against the aerobic Staphylococcus aureus (Strain UC no.6693); format: functional; outline: as §2
Staphylococcus aureus [6] = assay: In vitro antibacterial activity against the aerobic Staphylococcus aureus (Strain UC no.6694); format: functional; outline: as §2
Mus musculus [7] = assay: Bioactivity in abscess, in Bacteroides fragilis infected mice following subcutaneous dose of 200 mg/kg after 45 mins of bleeding; format: functional; outline: as §1
Staphylococcus aureus [8] = assay: In vitro antibacterial activity against the aerobic Staphylococcus aureus (Strain UC no.6696); format: functional; outline: as §2
Staphylococcus aureus [9] = assay: In vitro antibacterial activity against the aerobic Staphylococcus aureus (Strain UC no.6695); format: functional; outline: as §2
Clostridium cadaveris = assay: In vitro antibacterial activity against the anaerobic Clostridium cadaveris (Strain UC no.6510); format: functional
Outline: (§3)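 Agar dilution with serial twofold drug dilutions in Schaedler broth mixed into molten Wilkens-Chalgren agar. Plates prereduced 3 h under 85% N2/10% H2/5% CO2. Strains grown 48 h on Schaedler agar, suspended to 0.5 McFarland, and 0.001 mL spotted by replicator. All steps done anaerobically. Incubation 48 h at 37 °C. MIC is the least drug inhibiting growth; a faint film or fewer than three colonies scored negative.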

Mus musculus [10] = assay: Bioactivity in abscess, in Bacteroides fragilis infected mice following subcutaneous dose of 200 mg/kg after 90 mins of bleeding; format: functional; outline: as §1
Mus musculus [11] = assay: Bioactivity in blood, in Bacteroides fragilis infected mice following subcutaneous dose of 200 mg/kg after 90 mins of bleeding; format: functional; outline: as §1
Mus musculus [12] = assay: Bioactivity in blood, in Bacteroides fragilis infected mice following subcutaneous dose of 200 mg/kg after 30 mins of bleeding; format: functional; outline: as §1
Staphylococcus aureus [13] = assay: In vitro antibacterial activity against the aerobic Staphylococcus aureus (Strain UC no.571); format: functional; outline: as §2
[14] = system: Peptoniphilus asaccharolyticus; assay: In vitro antibacterial activity against the anaerobic Peptoccus aerogenes (Strain UC no.6319); format: functional; outline: as §3
Mus musculus [15] = assay: Bioactivity in blood, in Bacteroides fragilis infected mice following subcutaneous dose of 200 mg/kg after 120 mins of bleeding; format: functional; outline: as §1
Mus musculus [16] = assay: Bioactivity in blood, in Bacteroides fragilis infected mice following subcutaneous dose of 200 mg/kg after 15 mins of bleeding; format: functional; outline: as §1
Staphylococcus aureus [17] = assay: In vitro antibacterial activity against the aerobic Staphylococcus aureus (Strain UC no.6688); format: functional; outline: as §2
Pseudomonas aeruginosa = assay: In vitro antibacterial activity against the aerobic Pseudomonas aeruginosa (Strain UC no.95); format: functional; outline: as §2
Staphylococcus aureus [18] = assay: In vitro antibacterial activity against the aerobic Staphylococcus aureus (Strain UC no.570); format: functional; outline: as §2
[19] = In vitro antibacterial activity against the aerobic […] I(Strain UC no.41); format: functional; outline: as §2
Mus musculus [20] = assay: Bioactivity in abscess, in Bacteroides fragilis infected mice following subcutaneous dose of 200 mg/kg after 360 mins of bleeding; format: functional; outline: as §1
Mus musculus [21] = assay: Bioactivity in abscess, in Bacteroides fragilis infected mice following subcutaneous dose of 200 mg/kg after 15 mins of bleeding; format: functional; outline: as §1
Klebsiella pneumoniae = assay: In vitro antibacterial activity against the aerobic Klebsiella pneumoniae (Strain UC no.58); format: functional; outline: as §2
Staphylococcus aureus [22] = assay: In vitro antibacterial activity against the aerobic Staphylococcus aureus (Strain UC no.746); format: functional; outline: as §2
Streptococcus pyogenes = assay: In vitro antibacterial activity against the aerobic Streptococcus pyogenes (Strain UC no.152)
Cutibacterium acnes = assay: In vitro antibacterial activity against the anaerobic Propionibacterium acnes(Strain UC no.6575); format: functional; outline: as §3
Mus musculus [23] = assay: Bioactivity in abscess, in Bacteroides fragilis infected mice following subcutaneous dose of 200 mg/kg after 150 mins of bleeding; format: functional; outline: as §1
Staphylococcus aureus [24] = assay: In vitro antibacterial activity against the aerobic Staphylococcus aureus (Strain UC no.6691); format: functional; outline: as §2
Mus musculus [25] = assay: Bioactivity in abscess, in Bacteroides fragilis infected mice following subcutaneous dose of 200 mg/kg after 120 mins of bleeding; format: functional; outline: as §1
Staphylococcus aureus [26] = assay: In vitro antibacterial activity for minimum inhibition concentration (MIC) required to inhibit growth of Staphylococcus aureus; format: functional
Outline: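 Broth microdilution in brain/heart infusion broth, inoculated with a standardized suspension to a final 10^5 viable cells/mL. Incubation 20 h at 37 °C. MIC read as the lowest concentration preventing visible growth.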

Staphylococcus aureus [27] = assay: In vitro antibacterial activity against the aerobic Staphylococcus aureus (Strain UC no.6692); format: functional; outline: as §2
Staphylococcus aureus [28] = assay: In vitro antibacterial activity against the aerobic Staphylococcus aureus (Strain UC no.6675); format: functional; outline: as §2
Mus musculus [29] = assay: Bioactivity in abscess, in Bacteroides fragilis infected mice following subcutaneous dose of 200 mg/kg after 30 mins of bleeding; format: functional; outline: as §1
Mus musculus [30] = assay: Bioactivity in abscess, in Bacteroides fragilis infected mice following subcutaneous dose of 200 mg/kg after 60 mins of bleeding; format: functional; outline: as §1
Proteus vulgaris = assay: In vitro antibacterial activity against the aerobic Proteus vulgaris (Strain UC no.93); format: functional; outline: as §2
[31] = In vitro antibacterial activity against the aerobic […] (Strain UC no.871); format: functional; outline: as §2
Mus musculus [32] = assay: Bioactivity in blood, in Bacteroides fragilis infected mice following subcutaneous dose of 200 mg/kg after 45 mins of bleeding; format: functional; outline: as §1
Staphylococcus aureus [33] = assay: In vitro antibacterial activity against the aerobic Staphylococcus aureus (Strain UC no.6689); format: functional; outline: as §2
Mus musculus [34] = assay: Bioactivity in blood, in Bacteroides fragilis infected mice following subcutaneous dose of 200 mg/kg after 60 mins of bleeding; format: functional; outline: as §1
[35] = In vitro antibacterial activity against the aerobic Salmonella schottmuelleri (Strain UC no.126); format: functional; outline: as §2
Mus musculus [36] = assay: Bioactivity in blood, in Bacteroides fragilis infected mice following subcutaneous dose of 200 mg/kg after 360 mins of bleeding; format: functional; outline: as §1
Staphylococcus aureus [37] = assay: In vitro antibacterial activity against the aerobic Staphylococcus aureus (Strain UC no.6686); format: functional; outline: as §2

For `CC[C@@H]1CCN[C@H](C(=O)N[C@@H]([C@H]2O[C@H](SC)[C@H](O)[C@@H](O)[C@H]2O)[C@H](C)Cl)C1` [PIRLIMYCIN], the B (Mus musculus [1]) was 8 ug (g of abscess)-1, the MIC (Staphylococcus aureus [2]) was 0.1 µg/mL (≈ 0.243 µM) and the MIC (Escherichia coli) was > 25 µg/mL. For the same compound, the MIC [3] was < 0.012 µg/mL, the MIC (Clostridium tetani) was < 0.03 µg/mL and the MIC [4] was 0.05 µg/mL (≈ 0.122 µM). The MIC (Staphylococcus aureus [5]) was 0.78 µg/mL (≈ 1.9 µM), the MIC (Staphylococcus aureus [6]) was > 25 µg/mL and the A (Mus musculus [7]) was 32 ug (g of abscess)-1. It also gave an MIC (Staphylococcus aureus [8]) of 0.39 µg/mL (≈ 0.949 µM), an MIC (Staphylococcus aureus [9]) of 0.39 µg/mL (≈ 0.949 µM) and an MIC (Clostridium cadaveris) of 0.06 µg/mL (≈ 0.146 µM). The A (Mus musculus [10]) was 31 ug (g of abscess)-1, the B (Mus musculus [11]) was 14 ug (g of abscess)-1 and the B (Mus musculus [12]) was 43 ug (g of abscess)-1. For the same compound, the MIC (Staphylococcus aureus [13]) was 0.78 µg/mL (≈ 1.9 µM), the MIC [14] was 0.06 µg/mL (≈ 0.146 µM) and the B (Mus musculus [15]) was 10 ug (g of abscess)-1. The B (Mus musculus [16]) was 39 ug (g of abscess)-1, the MIC (Staphylococcus aureus [17]) was > 25 µg/mL and the MIC (Pseudomonas aeruginosa) was > 25 µg/mL. The MIC (Staphylococcus aureus [18]) was 0.39 µg/mL (≈ 0.949 µM), the MIC [19] was < 0.012 µg/mL and the A (Mus musculus [20]) was 15 ug (g of abscess)-1. For the same compound, the A (Mus musculus [21]) was 58 ug (g of abscess)-1, the MIC (Klebsiella pneumoniae) was > 25 µg/mL and the MIC (Staphylococcus aureus [22]) was 0.05 µg/mL (≈ 0.122 µM). For the same compound, the MIC (Streptococcus pyogenes) was < 0.012 µg/mL, the MIC (Cutibacterium acnes) was 0.06 µg/mL (≈ 0.146 µM) and the A (Mus musculus [23]) was 19 ug (g of abscess)-1. The MIC (Staphylococcus aureus [24]) was 0.2 µg/mL (≈ 0.487 µM), the A (Mus musculus [25]) was 22 ug (g of abscess)-1 and the MIC (Staphylococcus aureus [26]) was 0.1 µg/mL (≈ 0.243 µM). For the same compound, the MIC (Staphylococcus aureus [27]) was > 25 µg/mL, the MIC (Staphylococcus aureus [28]) was 0.39 µg/mL (≈ 0.949 µM) and the A (Mus musculus [29]) was 48 ug (g of abscess)-1. For the same compound, the A (Mus musculus [30]) was 31 ug (g of abscess)-1, the MIC (Proteus vulgaris) was > 25 µg/mL and the MIC [31] was < 0.012 µg/mL. The B (Mus musculus [32]) was 25 ug (g of abscess)-1, the MIC (Staphylococcus aureus [33]) was 0.78 µg/mL (≈ 1.9 µM) and the B (Mus musculus [34]) was 20 ug (g of abscess)-1. For the same compound, the MIC [35] was > 25 µg/mL, the B (Mus musculus [36]) was 4 ug (g of abscess)-1 and the MIC (Staphylococcus aureus [37]) was 0.2 µg/mL (≈ 0.487 µM).
